Screening results: PubChem BioAssay, several laboratories
ABHD4 inh = ABHD4 (mouse) inhibition, primary FP screen | Q8VD66 | purified mABHD4, FP-Rh probe fluorescence polarization | inhibition, % at 8.92 µM | 370,000 compounds, 0.54% hits;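 active = inhibition exceeding the mean over every tested compound plus 3 SD, cut at about 30% in these data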
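Test system: mABHD4 protein; Read-out basis: % inhibition; Incubation: 45 min + 60 min at 25 °C; Repeats: single replicate; Technique: fluorescence polarization with parallel and perpendicular emission, 525/598 nm; Compound: 8.92 µM, single dose; Benchmarks: full inhibition S159A mutant plus DMSO, zero as sample-well median.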
HTRA1 inh = inhibitors of human serine peptidase HTRA1; recombinant HTRA1, FP-rhodamine activity-based probe, fluorescence polarization; inhibition, % at 5.96 µM; 340,000 compounds, 0.5% hits; in the data active = inhibition above about 36%
Target sequence (Q92743 whole entry, looked up): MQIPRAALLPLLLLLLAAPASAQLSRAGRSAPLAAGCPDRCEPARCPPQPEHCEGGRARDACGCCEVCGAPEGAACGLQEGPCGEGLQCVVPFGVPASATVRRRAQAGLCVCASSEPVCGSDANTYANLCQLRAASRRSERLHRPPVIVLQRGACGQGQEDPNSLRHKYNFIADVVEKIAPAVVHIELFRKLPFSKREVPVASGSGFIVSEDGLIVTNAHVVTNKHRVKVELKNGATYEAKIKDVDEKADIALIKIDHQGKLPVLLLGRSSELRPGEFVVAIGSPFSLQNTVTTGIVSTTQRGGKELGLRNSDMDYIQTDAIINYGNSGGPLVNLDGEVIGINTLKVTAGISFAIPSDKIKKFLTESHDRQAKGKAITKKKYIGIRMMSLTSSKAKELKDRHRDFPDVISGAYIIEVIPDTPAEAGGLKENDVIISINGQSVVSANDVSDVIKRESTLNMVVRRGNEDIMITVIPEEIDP
SIAE primary = human SIAE inhibition, primary screen; 370,000 compounds, 0.69% hits; AID 1053197; inhibition, % at 9.66 µM; SIAE FP-Rh probe binding, fluorescence polarization;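 active = inhibition above a cutoff: mean of compounds within the control limits plus 3 SD of those, cut at about 17% in these data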
JMJD2C inh = blocks human GASC-1 demethylase activity | inhibition, % at 2.35 µM | Q9H3R0 | GST-JMJD2C(1-420) H3K9me3 demethylation, DELFIA europium | 330,000 compounds, 0.069% hits | AID 2099;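 active = more than half of a compound's replicate wells show inhibition beyond 50%, single wells judged on their own value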;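 note: signal counts dimethyl H3K9 product captured on neutravidin plate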
PRMT1 inh = blocks human protein arginine methyltransferase 1. Q99873. recombinant PRMT1, activity-based probe fluorescence polarization. inhibition, % at 2.79 µM. 370,000 compounds, 1.3% hits. AID 652257;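 active = inhibition above about 21% made by adding two undisclosed values, limit read from the data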
SIAE inh conf = human SIAE inhibition, confirmation | inhibition, % at 9.66 µM | shares compounds with SIAE primary | 2,300 compounds, 13% hits | SIAE FP-Rh activity-based probe, fluorescence polarization;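 active = mean inhibition of the replicates above the hit cutoff set in the primary screen, cut at about 17% in these data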;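 note: inhibitors lower polarization as more probe stays unbound to SIAE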
Numbers stand for hits; 0 = inactive; ? = inconclusive; - = no result given. In the library only some 2.4% were active in any assay of this set; here they are far more common.

SMILES | ABHD4 inh | HTRA1 inh | SIAE primary | JMJD2C inh | PRMT1 inh | SIAE inh conf
COc1ccc(S(=O)(=O)N2CCN(C(=O)CSc3nc4ccccc4nc3N3CCCCC3)CC2)cc1 | 0 | - | 0 | - | 0 | -
O=C(O)CCSC1CC(=O)N(c2ccccc2)C1=O (stereo unspecified) | 0 | 0 | 0 | 0 | 0 | -
CCOc1ccc(NC(=S)NCCCn2ccnc2)cc1 | 0 | 0 | 0 | 0 | 0 | -
CCOCN(C(=O)Cn1cnc2ccccc21)c1c(C)cccc1CC | 0 | 0 | 18 | 0 | 0 | 0
COc1cccc(C(=O)Oc2ccc(/C=N/Nc3ccc(C(=O)O)cc3)cc2OC)c1 | 0 | 0 | 0 | 0 | 0 | -
CC#CCCCC(=O)Nc1ccccc1C(=O)O | 0 | 0 | 19 | 0 | 0 | 0
COc1ccccc1OCCNC(=O)Nc1ccc(Br)cc1 | 0 | 0 | 17.8 | 0 | 0 | 0
CCCCNC(=O)CCC(=O)Nc1ccc2nc(N3CCOCC3)cc(C)c2c1 | 0 | 0 | 24.1 | 0 | 0 | 0
CCC[C@H]1[C@@H](OC(=O)NCc2ccc(Cl)c(Cl)c2)CC[C@@]23CCCN2C(=O)CCC[C@@H]13 | 0 | - | 0 | - | 0 | -
CC(=O)c1cccc(NC(=O)c2onc(C)c2Cl)c1 | 0 | 0 | 0 | 0 | 0 | -
O=C(CN1NS(=O)(=O)c2ccccc2C1=O)Nc1ccccc1OC(F)F | 0 | 0 | 19 | 0 | 0 | 0
CC(=O)c1c(C)[nH]c(C(=O)Nc2ccc(N3CCCCCC3)cc2)c1C | 0 | 0 | 26 | - | 0 | 0
O=C1/C(=C/c2cccs2)SC(=S)N1NS(=O)(=O)c1ccccc1 | 0 | 0 | 0 | 0 | 0 | -
COCCN(Cc1ccc(C)cc1)C(=O)[C@H]1O[C@@H](n2cnc(C(N)=O)n2)[C@H](O)[C@@H]1O | 0 | - | 21.0 | - | 0 | 19.8
COc1ccc(/C=N/Nc2nc3ccccc3[nH]2)c(OC)c1OC | 0 | 0 | 21.1 | 0 | 0 | 0
CCc1cccc2c(N=O)c(O)[nH]c12 | 0 | 0 | 21 | 0 | 0 | 0
Nc1ccc(N=Nc2ccccc2)c2ccccc12 | 0 | 0 | 0 | 0 | 0 | -
CCN1CCSc2ccc(C(=O)NCc3cccc(Br)c3)cc21 | 0 | 0 | 0 | 0 | 0 | -
CC(=O)OC(C(=O)NC1CCCCC1)c1ccccc1F (stereo unspecified) | 0 | 0 | 17.6 | 0 | 0 | 0
NC(=O)c1ncn([C@@H]2O[C@H](C(=O)Nc3ccc(Oc4ccccc4)nc3)[C@@H](O)[C@H]2O)n1 | 0 | - | 0 | - | 0 | -
O=C(O)/C=C/c1cn(Cc2ccccc2)nc1-c1ccccc1 | 0 | 0 | 18.7 | 0 | 0 | 0
O=S1(=O)CCSC[C@@H](CNCc2ccco2)N1 | 0 | - | 0 | - | 0 | -
COc1ccc(N=C2SC(C(=O)O)CC(=O)N2C)cc1 (stereo unspecified) | 0 | 0 | 25 | 0 | 0 | 0
O=C(c1ccc(Cl)c(Cl)c1)N1CCN(c2ccnc3cc(Cl)ccc23)CC1 | 0 | - | 0 | - | 0 | -
CN(C)S(=O)(=O)c1ccc(SCC(=O)N2CC(=O)Nc3ccccc32)nc1 | 0 | 0 | 17.4 | 0 | 0 | 0
SMILES | ABHD4 inh | HTRA1 inh | SIAE primary | JMJD2C inh | PRMT1 inh | SIAE inh conf
COc1ccc(/C=C/C(=O)NC(=S)NNC(=O)c2cccnc2)cc1 | 0 | 0 | 20.9 | 0 | 0 | 0
O=C(c1cnn2c(C(F)(F)F)cc(-c3cccs3)nc12)N1CCCC1 | 0 | 0 | 0 | 0 | 0 | -
COc1ccc(Br)cc1CNC(=O)Nc1cccs1 | 0 | 0 | 18.8 | 0 | 0 | 0
CC(C)C1Oc2ccccc2N(CC(=O)N2CCOCC2)C1=O (stereo unspecified) | 0 | 0 | 27 | 0 | 0 | 0
O=C(Nc1ccc([N+](=O)[O-])cc1)Nc1ccc(N2CCOCC2)c2nonc12 | 0 | 0 | 19.4 | 0 | 0 | 0
CCCc1cc(=O)oc2cc(OCC(=O)NCCc3c[nH]c4ccccc34)ccc12 | 0 | 0 | 0 | ? | 0 | -
CS(=O)(=O)NCCCCCCNS(C)(=O)=O | 0 | 0 | 17 | 0 | 0 | 0
